# Assay results from different studies.
# Lines come from different studies, so protocols differ.
# CHRM1: Muscarinic acetylcholine receptor M1 (CHRM1, Homo sapiens, UniProt P11229)
# CYP3A4: Cytochrome P450 3A4 (CYP3A4, Homo sapiens, UniProt P08684)
# 4,4'-diapophytoene synthase: 4,4'-diapophytoene synthase (Staphylococcus aureus, UniProt A9JQL9)
Compound,target,assay,system,setting,endpoint,result
Cc1cc(N2CCNCC2)nc2ccccc12,CHRM1,"ligand displacement, radioligand",,cell membranes,Ki,> 31.6 µM
CCc1cc(/C(C)=N/OCc2ccc(C3CCCCC3)c(C(F)(F)F)c2)ccc1CN1CC(C(=O)O)C1,CYP3A4,"enzyme activity, inhibitor","human, liver microsomes","20 min, midazolam probe",IC50,> 1.1 µM
N[C@@H](C[C@]1(C(=O)O)C[C@H]2OC[C@@H](O)[C@@H](O)[C@H]2O1)C(=O)O,"Glutamate receptor ionotropic, kainate 3 (Rattus norvegicus, UniProt P42264, F446Y)","ligand displacement, radioligand",,,Ki,0.547 µM
COc1cc(C(=O)N2CC[C@@H](O)[C@@H](N)C2)cc2nc(-c3cc4ccccc4n3CC3CC3)n(C)c12,CHRM1,"calcium signal, agonist",,,EC50,5.01 µM
N#C[C@H](C[C@@H]1CCCNC1=O)NC(=O)[C@H](CC1CC1)NC(=O)c1cc2cccc(Cl)c2[nH]1,CYP3A4,"enzyme activity, inhibitor","human, liver microsomes",midazolam probe,IC50,69.4 µM
CC(C)=CCC/C(C)=C/CC/C(C)=C/CSc1ccccc1C(=O)O,"4,4'-diapophytoene synthase","enzyme activity, inhibitor",,,Ki,0.11 µM
CC(=O)[C@@]1(O)CC[C@H]2[C@@H]3C=C(Cl)C4=CC(=O)[C@@H]5C[C@@H]5[C@]4(C)[C@H]3CC[C@@]21C,"Progesterone receptor (PGR, Homo sapiens, UniProt P06401)",enzyme activity,,,IC50,0.003 µM
CCCCN1CCC(COC(=O)c2cc(Cl)c(N)c3c2OCCO3)CC1,"5-hydroxytryptamine receptor 4 (HTR4, Homo sapiens, UniProt Q13639)","ligand displacement, radioligand",,,Ki,0.0001 µM
CC[C@H](C)[C@H](NC(=O)[C@H](CCCNC(=N)N)NC(=O)[C@H](CCCCN)NC(=O)[C@@H]1CCCN1C(=O)[C@@H](N)Cc1c[nH]c2ccccc12)C(=O)N[C@@H](C)C(=O)O,"N-terminal Xaa-Pro-Lys N-methyltransferase 1 (Homo sapiens, UniProt Q9BV86)","binding, ITC",,pH 7.5,Kd,47 µM
NCCCCCCNC(=O)c1ccc(NC(=O)c2ccc(CN(C(=O)c3ccc4c(c3)OCC(=O)N4)C3CC3)cc2)cc1,"Histone-lysine N-methyltransferase NSD2 (NSD2, Homo sapiens, UniProt O96028)","protein level, degrader",,,DC50,0.35 µM
CC(C)C[C@H](NC(=O)[C@H](Cc1ccccc1)NC(=O)c1cnccn1)B(O)O,"Lysosomal Pro-X carboxypeptidase (PRCP, Homo sapiens, UniProt P42785)","enzyme activity, inhibitor",,,IC50,12.4 µM
N#Cc1c(N)nc(SCC(N)=O)c(C#N)c1-c1ccc(OCC2CC2)cc1,"Adenosine receptor A2b (ADORA2B, Homo sapiens, UniProt P29275)","ligand displacement in cells, radioligand",,,IC50,0.785 µM
O=P(O)(O)C(CCCc1cccc(Oc2ccccc2)c1)S(=O)(=O)O (centres unmarked),"4,4'-diapophytoene synthase","enzyme activity, inhibitor",,,Ki,0.02 µM
Cc1cc(C)nc(Nc2ncc(C(=O)NCCc3c(C)[nH]c4ccccc34)cn2)c1,"Cytochrome P450 1A2 (CYP1A2, Homo sapiens, UniProt P05177)","enzyme activity, inhibitor","human, liver microsomes",,IC50,16 µM
CC(C)C[C@H]1C(=O)N2CCC[C@H]2[C@]2(O)O[C@](NC(=O)[C@@H]3C=C4c5cccc6[nH]cc(c56)C[C@H]4N(C)C3)(C(C)C)C(=O)N12,"Solute carrier organic anion transporter family member 1B1 (SLCO1B1, Homo sapiens, UniProt Q9Y6L6)","transporter uptake, inhibitor, fluorescence",CHO,"30 min, pH 7.4",IC50,0.8 µM
CCc1nnc(NS(=O)(=O)c2ccc(NC(=S)NC(=O)/C=C/c3ccc(F)cc3)cc2)s1,"Prostaglandin E2 receptor EP2 subtype (PTGER2, Homo sapiens, UniProt P43116)","cAMP, antagonist, TR-FRET",,,Kb,0.0088 µM
COC(=O)C1=CCCN(C)C1,"Acetyl-CoA acetyltransferase, mitochondrial (Homo sapiens, UniProt P24752)","enzyme activity, inhibitor",,,IC50,~11.1 µM
